Experimental data as given in ChEMBL document CHEMBL1146144, “Identification of a novel boron-containing antibacterial agent (AN0128) with anti-inflammatory activity, for the potential treatment of cutaneous diseases” (2006).
In brackets after ≈: the same amount, converted by molar mass.

What was measured:
Assay type in all cases: functional
Bacillus subtilis = assay: Antibacterial activity against Bacillus subtilis
Haemophilus influenzae = assay: Antibacterial activity against Haemophilus influenzae
Cutibacterium acnes = assay: Antibacterial activity against Propionibacterium acnes
Staphylococcus aureus = assay: Antibacterial activity against Staphylococcus aureus
[1] = system: Staphylococcus epidermidis; assay: Antibacterial activity against Staphylococcus epidermidis
PBMC [2] = assay: Inhibition of LPS-induced TNFalpha release in human PBMC at 10 uM relative to Dexamethasone
Outline: (§1)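 Test compound at a single concentration of 10. Stimulation: LPS for 24 h (TNF-α, IL-1β), PHA for 24 h (IFN-γ), concanavalin A for 48 h (IL-4). Cytokines released were measured by ELISA. Inhibition is given as percent of untreated control.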

PBMC [3] = assay: Inhibition of LPS-induced IL1-beta release in human PBMC at 10 uM […]; outline: as §1
PBMC [4] = assay: Inhibition of PHA-induced IFN-gamma release in human PBMC at 10 uM relative to Dexamethasone; outline: as §1
PBMC [5] = assay: Inhibition of concanavalin A-induced IL4 release in human PBMC at 10 uM relative to Dexamethasone; outline: as §1

Row | Structure (SMILES) | MIC (Bacillus subtilis) [µg/mL] | MIC (Haemophilus influenzae) [µg/mL] | MIC (Cutibacterium acnes) [µg/mL] | MIC (Staphylococcus aureus) [µg/mL] | MIC [1] [µg/mL] | inhibition at 10 µM (PBMC [2]) [%] | inhibition at 10 µM (PBMC [3]) [%] | inhibition at 10 µM (PBMC [4]) [%] | inhibition at 10 µM (PBMC [5]) [%]
1 | O=C(OB(c1ccsc1)c1cccc(Cl)c1)c1ncccc1O | 16 (≈ 46.6 µM) | 32 (≈ 93.1 µM) | 10 (≈ 29.1 µM) | 32 (≈ 93.1 µM) | 32 (≈ 93.1 µM) |  |  |  | 
2 | Cc1ccc(B(OC(=O)c2ccccn2)c2ccc(C)c(Cl)c2)cc1Cl |  |  |  | 0.5 (≈ 1.3 µM) | > 64 |  |  |  | 
3 | CC(=O)Oc1cccnc1C(=O)OB(c1ccc(C)c(Cl)c1)c1ccc(C)c(Cl)c1 | 0.5 (≈ 1.13 µM) | > 64 | 1 (≈ 2.26 µM) | 2 (≈ 4.52 µM) | 1 (≈ 2.26 µM) | 101 | -49 |  | 
4 | O=C(OB(c1ccc(Cl)cc1)c1ccc(Cl)cc1)c1ncccc1O | 1 (≈ 2.69 µM) | 16 (≈ 43 µM) | 1 (≈ 2.69 µM) | 4 (≈ 10.8 µM) | 1 (≈ 2.69 µM) |  |  |  | 
5 | CCOc1ccc(B(OC(=O)c2ncccc2O)c2ccc(OCC)c(Cl)c2)cc1Cl | 2 (≈ 4.35 µM) | > 64 | 1 (≈ 2.17 µM) | 2 (≈ 4.35 µM) | 2 (≈ 4.35 µM) |  |  |  | 
6 | O=C(OB(c1ccc(F)c(Cl)c1)c1ccc(F)c(Cl)c1)c1ncccc1O | 8 (≈ 19.6 µM) | 4 (≈ 9.8 µM) | 3 (≈ 7.35 µM) | 1 (≈ 2.45 µM) | 8 (≈ 19.6 µM) |  |  |  | 
7 | CSc1cccc(B(OC(=O)c2ncccc2O)c2cccc(Cl)c2)c1 | 4 (≈ 10.4 µM) | > 64 | 3 (≈ 7.82 µM) | 8 (≈ 20.9 µM) | 8 (≈ 20.9 µM) |  |  |  | 
8 | Cc1ccccc1B(OC(=O)c1ncccc1O)c1cccc(Cl)c1 | 4 (≈ 11.4 µM) | > 64 | 3 (≈ 8.53 µM) | 8 (≈ 22.8 µM) | 8 (≈ 22.8 µM) |  |  |  | 
9 | Cc1cc(Cl)ccc1B(OC(=O)c1ncccc1O)c1ccc(Cl)cc1C | 0.5 (≈ 1.25 µM) | 16 (≈ 40 µM) | 0.3 (≈ 0.75 µM) | 4 (≈ 10 µM) | 2 (≈ 5 µM) | 101 | 103 | 15 | 57
10 | O=C(OB(c1ccc(Cl)cc1)c1ccc(Cl)nc1)c1ncccc1O |  | 32 (≈ 85.8 µM) |  | 32 (≈ 85.8 µM) | 32 (≈ 85.8 µM) |  |  |  | 
11 | Cc1ccc(B(OC(=O)c2cc(C(=O)O)ccn2)c2ccc(C)c(Cl)c2)cc1Cl |  |  | 3 (≈ 7.01 µM) | 2 (≈ 4.67 µM) | 4 (≈ 9.34 µM) |  |  |  | 
12 | O=C(OB(c1cccc(F)c1)c1cccc(F)c1)c1ncccc1O | > 64 | > 64 | > 100 | > 64 | > 64 |  |  |  | 
13 | Cc1ccc(B(OC(=O)c2ncccc2C(=O)O)c2ccc(C)c(Cl)c2)cc1Cl | 8 (≈ 18.7 µM) | 8 (≈ 18.7 µM) | 3 (≈ 7.01 µM) | 0.125 (≈ 0.292 µM) | 4 (≈ 9.34 µM) |  |  |  | 
14 | Cc1ccc(B(OC(=O)c2ncccc2O)c2ccc(C)c(Cl)c2)cc1Cl | 1 (≈ 2.5 µM) | > 64 | 0.3 (≈ 0.75 µM) | 1 (≈ 2.5 µM) | 0.5 (≈ 1.25 µM) | 100 | 99 | -20 | -21
15 | O=C(OB(c1ccc(Cl)cc1)c1cccnc1)c1ncccc1O |  | 16 (≈ 47.3 µM) |  | 64 (≈ 189 µM) | 32 (≈ 94.5 µM) |  |  |  | 
16 | O=C(OB(c1cccc(Cl)c1)c1cccc(Cl)c1)c1ncccc1O | 16 (≈ 43 µM) | 16 (≈ 43 µM) | 10 (≈ 26.9 µM) | ≤ 0.125 | 8 (≈ 21.5 µM) |  |  |  | 
17 | Cc1ccc(B(OC(=O)c2ncccc2O)c2ccc(C)c(Cl)c2)cc1 | 2 (≈ 5.47 µM) | > 64 | 3 (≈ 8.21 µM) | 4 (≈ 10.9 µM) | 2 (≈ 5.47 µM) |  |  |  | 
18 | O=C(OB(c1cccnc1)c1cccc(Cl)c1)c1ncccc1O |  | 32 (≈ 94.5 µM) |  | 16 (≈ 47.3 µM) | 32 (≈ 94.5 µM) |  |  |  | 
19 | CC[C@H]1OC(=O)[C@H](C)[C@@H](O[C@H]2C[C@@](C)(OC)[C@@H](O)[C@H](C)O2)[C@H](C)[C@@H](O[C@@H]2O[C@H](C)C[C@H](N(C)C)[C@H]2O)[C@](C)(O)C[C@@H](C)C(=O)[C@H](C)[C@@H](O)[C@]1(C)O [ERYTHROMYCIN] | 0.1 (≈ 0.136 µM) | 4 (≈ 5.45 µM) | 0.1 (≈ 0.136 µM) | 0.5 (≈ 0.681 µM) | 0.15 (≈ 0.204 µM) | 22 | -32 |  | 
20 | Cc1ccc(B(OC(=O)c2ncccc2N)c2ccc(C)c(Cl)c2)cc1Cl | 2 (≈ 5.01 µM) | > 64 | 1 (≈ 2.51 µM) | > 64 | > 64 |  |  |  | 
21 | CN(C)c1ccc(B(OC(=O)c2ncccc2O)c2ccc(N(C)C)c(Cl)c2)cc1Cl | 64 (≈ 140 µM) | > 64 |  | 32 (≈ 69.8 µM) | 32 (≈ 69.8 µM) |  |  |  | 
22 | Cc1ccc(B(OC(=O)c2ncccc2C(=O)c2ccccc2)c2ccc(C)c(Cl)c2)cc1Cl | 64 (≈ 131 µM) | > 64 | 30 (≈ 61.5 µM) | 0.5 (≈ 1.02 µM) | 32 (≈ 65.5 µM) |  |  |  | 
23 | Cc1ccc(B(CCc2ccccc2)OC(=O)c2ncccc2O)cc1Cl | 1 (≈ 2.63 µM) | > 64 | 1 (≈ 2.63 µM) | 0.5 (≈ 1.32 µM) | 1 (≈ 2.63 µM) |  |  |  | 
24 | Cc1ccc(B(OC(=O)c2ccc(C(=O)O)cn2)c2ccc(C)c(Cl)c2)cc1Cl | 8 (≈ 18.7 µM) | 8 (≈ 18.7 µM) | 3 (≈ 7.01 µM) | 0.5 (≈ 1.17 µM) | 8 (≈ 18.7 µM) | 100 | 80 | 24 | 9
